How the values were obtained:
[1] = molecular target: VEGFR2 kinase; conditions: read-out: IC50 VEGFR2 kinase (reported); cited from earlier work
[2] = Pharmacokinetic studies in Sprague Dawley rats; type: in vivo; conditions: rat, plasma
[3] = system: MRC5; assay: MRC5 proliferation assay; type: cell-based; conditions: Homo sapiens, MRC5, read-out: IC50 MRC5 proliferation
[4] = system: Male SD rats; assay: Drug plus three weeks hypoxia; type: in vivo, rat; conditions: for Right ventricular systolic pressure (RVSP): 17.8 µg/h Alzet osmotic pump for 14 of 21 days of hypoxia; for RVH compared to the normal control group: 28 days post-hypoxia; for Induction of severe PAH: drug plus hypoxia, rats
In short: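 Male SD rats got test compound 20 mg/kg SC once or 17.8 μg/h by osmotic minipump, then 3 weeks at FiO2 10% and 14 or 28 days normoxia; untreated normoxic rats as controls. Under isoflurane, RV pressure by sternotomy catheter; RV free wall, IVS, LV weighed. Lungs perfused with 10% formalin, H&E 8 μm sections, lumen/media area ratio, ≥20 arterioles/section. RV Picro-Sirius red staining.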

[5] = molecular target: T1, bone morphogenic protein receptor type 2 (BMPR2) (Homo sapiens, UniProt Q13873); assay: KdELECT assay, inhibitor binding constant for BMPR2
T1 sequence (Q13873 27-1038): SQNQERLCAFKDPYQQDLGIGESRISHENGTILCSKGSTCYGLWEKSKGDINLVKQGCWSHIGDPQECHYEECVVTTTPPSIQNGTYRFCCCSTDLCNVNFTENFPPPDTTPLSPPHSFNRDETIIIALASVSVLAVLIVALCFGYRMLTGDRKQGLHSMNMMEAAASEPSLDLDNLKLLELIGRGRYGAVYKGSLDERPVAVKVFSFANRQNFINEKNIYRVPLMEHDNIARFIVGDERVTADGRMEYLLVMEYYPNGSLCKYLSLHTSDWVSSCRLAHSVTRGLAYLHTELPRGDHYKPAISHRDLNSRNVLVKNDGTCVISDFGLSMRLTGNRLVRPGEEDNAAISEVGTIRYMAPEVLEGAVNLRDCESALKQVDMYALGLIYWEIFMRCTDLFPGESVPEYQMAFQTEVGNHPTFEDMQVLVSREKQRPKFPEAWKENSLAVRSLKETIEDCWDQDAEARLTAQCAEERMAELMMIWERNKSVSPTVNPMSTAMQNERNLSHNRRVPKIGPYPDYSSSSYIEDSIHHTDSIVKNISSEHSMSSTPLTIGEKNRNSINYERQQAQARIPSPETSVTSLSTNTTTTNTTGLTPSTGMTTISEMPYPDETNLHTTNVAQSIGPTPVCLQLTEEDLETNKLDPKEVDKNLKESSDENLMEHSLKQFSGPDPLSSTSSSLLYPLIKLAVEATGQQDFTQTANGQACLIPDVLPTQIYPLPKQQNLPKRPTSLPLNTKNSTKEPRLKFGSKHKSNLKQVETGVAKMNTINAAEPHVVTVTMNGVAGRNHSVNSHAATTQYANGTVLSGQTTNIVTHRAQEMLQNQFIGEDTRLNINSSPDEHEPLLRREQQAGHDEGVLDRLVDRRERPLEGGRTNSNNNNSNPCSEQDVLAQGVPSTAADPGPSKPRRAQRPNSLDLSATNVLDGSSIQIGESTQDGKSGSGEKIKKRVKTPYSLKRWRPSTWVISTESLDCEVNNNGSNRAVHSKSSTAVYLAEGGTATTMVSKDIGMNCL

[6] = system: human umbilical vein endothelial cell (HUVEC); assay: HUVEC proliferation assay; type: cell-based; conditions: read-out: IC50 HUVECs proliferation
[7] = molecular target: VEGFR2 (Homo sapiens, UniProt P35968); assay: KINOMEscan Profiling against 468 human kinases: VEGFR2; type: binding; conditions: 10,000 nM
[8] = other: via an Alzet pump, 12 mg/kg

Chain of VEGFR2 (P35968 20-1356): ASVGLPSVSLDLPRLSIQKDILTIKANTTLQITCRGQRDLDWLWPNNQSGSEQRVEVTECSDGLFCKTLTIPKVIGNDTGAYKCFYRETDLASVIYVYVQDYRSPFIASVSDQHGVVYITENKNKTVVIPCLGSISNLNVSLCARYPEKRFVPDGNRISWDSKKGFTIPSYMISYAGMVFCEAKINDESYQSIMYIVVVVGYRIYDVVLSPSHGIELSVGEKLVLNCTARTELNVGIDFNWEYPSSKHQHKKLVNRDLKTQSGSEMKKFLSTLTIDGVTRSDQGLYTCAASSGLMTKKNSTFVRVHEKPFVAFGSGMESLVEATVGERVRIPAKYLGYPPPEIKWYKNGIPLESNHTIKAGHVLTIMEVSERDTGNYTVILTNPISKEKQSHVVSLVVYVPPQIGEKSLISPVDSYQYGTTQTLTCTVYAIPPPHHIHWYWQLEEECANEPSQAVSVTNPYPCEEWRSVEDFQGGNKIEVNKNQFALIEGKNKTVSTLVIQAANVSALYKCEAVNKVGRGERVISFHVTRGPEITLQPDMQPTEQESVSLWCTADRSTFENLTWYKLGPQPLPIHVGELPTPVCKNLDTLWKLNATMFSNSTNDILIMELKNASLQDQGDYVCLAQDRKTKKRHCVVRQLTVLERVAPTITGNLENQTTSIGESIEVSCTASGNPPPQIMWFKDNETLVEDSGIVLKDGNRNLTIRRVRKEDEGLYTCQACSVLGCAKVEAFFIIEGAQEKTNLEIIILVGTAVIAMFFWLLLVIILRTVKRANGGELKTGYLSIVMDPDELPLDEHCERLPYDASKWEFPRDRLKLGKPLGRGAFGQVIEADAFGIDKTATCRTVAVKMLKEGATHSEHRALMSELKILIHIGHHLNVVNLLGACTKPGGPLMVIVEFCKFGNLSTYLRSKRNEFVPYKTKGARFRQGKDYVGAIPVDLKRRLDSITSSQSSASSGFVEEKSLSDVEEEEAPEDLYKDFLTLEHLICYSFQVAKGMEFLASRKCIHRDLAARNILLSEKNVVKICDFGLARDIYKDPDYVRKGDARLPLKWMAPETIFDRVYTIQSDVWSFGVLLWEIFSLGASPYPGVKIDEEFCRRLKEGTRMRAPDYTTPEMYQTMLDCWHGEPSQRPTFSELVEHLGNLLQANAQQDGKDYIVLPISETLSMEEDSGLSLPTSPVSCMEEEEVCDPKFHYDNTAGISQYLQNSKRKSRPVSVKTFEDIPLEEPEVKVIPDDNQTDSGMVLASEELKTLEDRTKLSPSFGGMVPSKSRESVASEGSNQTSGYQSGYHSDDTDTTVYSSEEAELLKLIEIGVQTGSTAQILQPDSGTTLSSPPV

Structure (SMILES)	IC50 [1] [nM]	AUC(0-t) [2, 8] [ng·h/mL]	Cmax [2, 8] [ng/mL]	half-life [2, 8] [h]	AUC(0-t) ([2]; sc, 20 mg/kg) [ng·h/mL]	Cmax ([2]; sc, 20 mg/kg) [ng/mL]	half-life ([2]; sc, 20 mg/kg) [h]	IC50 [3] [nM]	Right ventricular systolic pressure (RVSP) ([4]; 14 days after removal from hypoxia, mean ± SEM) [mmHg]	Right ventricular systolic pressure (RVSP) ([4]; 28 days after removal from hypoxia, mean ± SEM) [mmHg]	RVH by Fulton's Index (RV/(LV + IVS)) ([4]; 14 days post-hypoxia, Cabo = SC + Alzet groups, mean ± SEM)	RVH compared to the normal control group [4]	Induction of severe PAH [4]	Kd [5] [nM]	IC50 [6] [nM]	Activity against VEGFR2 in kinome screen [7]	RV fibrosis (Picro-Sirius red, qualitative) ([4]; days 14 and 28 after removal from hypoxia, SU5416H vs CaboH groups)
COc1cc2nccc(Oc3ccc(NC(=O)C4(C(=O)Nc5ccc(F)cc5)CC4)cc3)c2cc1OC [Cabozantinib, cabozantinib]	0.035	16800	238 ± 83	43 ± 8	27500	1620 ± 103	25.7 ± 10.8	549	40.0 ± 3.1	27.9 ± 1.9	0.36 ± 0.02	no significant difference	did not induce severe PAH	> 10000	4.9	–	–
Cc1cc(C)c(/C=C2\C(=O)Nc3ccccc32)[nH]1 [SU5416]	–	–	–	–	12.6 ± 2	4.97 ± 2.3	5 ± 4.7	11700	–	–	–	significantly increased	induced severe PAH	–	330	potent	increase in RV fibrosis

— article PMC8202272 (Pulmonary Circulation, 2021)
